Source: ChEMBL document CHEMBL3769396 (J Med Chem, 2016)

Key:
Histone deacetylase 8 = target: T1, Histone deacetylase 8 (Homo sapiens, UniProt Q9BY41); experiment: Inhibition of human HDAC8 using Z-L-Lys([…]-trifluoroacetyl)-AMC as substrate after 90 mins by fluorescence analysis
T1 sequence (Q9BY41 whole entry): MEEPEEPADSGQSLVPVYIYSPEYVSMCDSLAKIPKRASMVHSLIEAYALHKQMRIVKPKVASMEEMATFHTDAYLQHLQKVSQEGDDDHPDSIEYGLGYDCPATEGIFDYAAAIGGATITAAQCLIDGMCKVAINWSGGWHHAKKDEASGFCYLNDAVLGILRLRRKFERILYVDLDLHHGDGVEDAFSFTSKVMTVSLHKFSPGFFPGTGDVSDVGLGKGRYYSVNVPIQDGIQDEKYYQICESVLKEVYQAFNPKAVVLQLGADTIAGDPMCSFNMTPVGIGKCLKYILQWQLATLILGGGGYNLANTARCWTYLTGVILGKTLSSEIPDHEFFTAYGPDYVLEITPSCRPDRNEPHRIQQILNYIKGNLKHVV

[1] = target: T2, Protein deacetylase HDAC6 (Homo sapiens, UniProt Q9UBN7); experiment: Inhibition of human HDAC6 using (Z-(Ac)Lys-AMC) as substrate after 90 mins by fluorescence analysis
T2 sequence (Q9UBN7 whole entry): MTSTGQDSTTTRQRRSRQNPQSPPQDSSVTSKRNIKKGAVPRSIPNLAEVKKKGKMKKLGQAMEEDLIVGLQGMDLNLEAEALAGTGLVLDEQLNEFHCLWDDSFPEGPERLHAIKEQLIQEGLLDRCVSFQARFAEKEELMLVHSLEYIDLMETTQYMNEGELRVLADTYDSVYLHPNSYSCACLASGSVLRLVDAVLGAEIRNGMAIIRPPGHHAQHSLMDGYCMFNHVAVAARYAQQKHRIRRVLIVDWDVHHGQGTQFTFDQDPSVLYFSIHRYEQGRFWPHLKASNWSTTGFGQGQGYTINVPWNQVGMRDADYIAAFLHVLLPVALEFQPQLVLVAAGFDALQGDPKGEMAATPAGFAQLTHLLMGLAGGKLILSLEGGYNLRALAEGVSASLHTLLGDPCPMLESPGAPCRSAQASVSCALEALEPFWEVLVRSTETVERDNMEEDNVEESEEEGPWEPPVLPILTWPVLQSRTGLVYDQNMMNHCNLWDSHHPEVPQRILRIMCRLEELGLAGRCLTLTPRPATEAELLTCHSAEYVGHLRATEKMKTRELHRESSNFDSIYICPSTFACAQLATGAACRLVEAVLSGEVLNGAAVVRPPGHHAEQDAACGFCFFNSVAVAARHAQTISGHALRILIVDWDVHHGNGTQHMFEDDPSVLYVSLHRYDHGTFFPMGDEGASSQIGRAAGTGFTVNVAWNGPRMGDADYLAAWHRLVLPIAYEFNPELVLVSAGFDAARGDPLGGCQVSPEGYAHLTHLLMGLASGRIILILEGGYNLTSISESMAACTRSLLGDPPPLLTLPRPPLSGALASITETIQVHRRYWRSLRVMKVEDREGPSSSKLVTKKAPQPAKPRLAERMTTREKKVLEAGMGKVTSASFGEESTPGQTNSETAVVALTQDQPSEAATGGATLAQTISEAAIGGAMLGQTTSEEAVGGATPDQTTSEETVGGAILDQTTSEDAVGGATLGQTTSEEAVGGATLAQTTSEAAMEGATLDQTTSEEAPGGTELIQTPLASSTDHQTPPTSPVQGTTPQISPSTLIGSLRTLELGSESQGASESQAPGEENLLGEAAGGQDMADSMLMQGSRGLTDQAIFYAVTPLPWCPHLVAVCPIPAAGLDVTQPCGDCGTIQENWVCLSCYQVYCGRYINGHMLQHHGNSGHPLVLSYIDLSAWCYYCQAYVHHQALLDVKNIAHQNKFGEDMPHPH

Histone deacetylase 1 [2] = target: T3, Histone deacetylase 1 (Homo sapiens, UniProt Q13547); experiment: Inhibition of human HDAC1 using (Z-(Ac)Lys-AMC) as substrate after 90 mins by fluorescence analysis
[3] = Cytotoxicity against human HL60 cells after 72 hrs by cell titre 96 aqueous cell proliferation assay; assay type: functional, HL-60
How it was run: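 HL60 cells, 5000/well in RPMI with 10% FBS, 2 mM L-glutamine and penicillin/streptomycin, treated with a range of concentrations (0.05% DMSO control) for 72 h. MTS/PMS (20:1) was then added and A490 read after 2-4 h, with the cell-free background subtracted. GI50 is the concentration giving 50% viable cells; triplicates, mean of at least two experiments.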

Histone deacetylase 1 [4] = target: T3, Histone deacetylase 1; experiment: Inhibition of human HDAC1 at 10 uM using (Z-(Ac)Lys-AMC) as substrate after 90 mins by fluorescence analysis
Homo sapiens = species: Homo sapiens; experiment: Selectivity ratio of IC50 for class1 HDAC (unknown origin) to IC50 for HDAC6 (unknown origin)
How it was run: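 Ratio of IC50 HDAC1 (or HDAC8) to IC50 HDAC6. Human recombinant HDAC1/6 were run in Tris-HCl pH 8.0 with NaCl, KCl, MgCl2 and BSA, using ZMAL substrate. HDAC8 was run in KH2PO4/Tris pH 7.5 with Z-L-Lys(ε-trifluoroacetyl)-AMC. All: 90 min at 37 °C, then TSA/trypsin stop for 30 min, fluorescence ex 390/em 460 nm. IC50 is the mean of at least two experiments.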

[5] = target: T4, Histone deacetylase 8 (Homo sapiens) (UniProt Q9BY41); experiment: Inhibition of human HDAC8 at 100 uM using Z-L-Lys([…]-trifluoroacetyl)-AMC as substrate after 90 mins by fluorescence analysis
T4 sequence (whole entry): T1 sequence (Q9BY41 whole entry)

T3 sequence (Q13547 whole entry): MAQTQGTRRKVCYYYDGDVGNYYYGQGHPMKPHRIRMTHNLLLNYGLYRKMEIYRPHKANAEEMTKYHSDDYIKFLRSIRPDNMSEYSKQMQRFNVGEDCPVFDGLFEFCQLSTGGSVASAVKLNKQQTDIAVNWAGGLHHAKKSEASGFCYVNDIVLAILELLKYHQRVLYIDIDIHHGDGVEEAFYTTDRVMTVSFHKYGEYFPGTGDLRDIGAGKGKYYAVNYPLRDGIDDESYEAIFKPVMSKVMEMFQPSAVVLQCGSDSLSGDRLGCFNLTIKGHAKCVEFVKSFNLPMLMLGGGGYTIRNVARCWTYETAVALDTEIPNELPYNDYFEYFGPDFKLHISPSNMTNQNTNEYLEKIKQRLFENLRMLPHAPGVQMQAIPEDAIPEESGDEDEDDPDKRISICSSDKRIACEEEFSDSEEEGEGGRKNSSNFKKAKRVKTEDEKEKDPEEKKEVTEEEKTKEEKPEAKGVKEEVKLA

| Compound | IC50 (Histone deacetylase 8) [µM] | IC50 [1] [nM] | IC50 (Histone deacetylase 1 [2]) [µM] | GI50 ([3]; Homo sapiens, HL-60, 72 h) [µM] | GI50 [3] [µM] | inhibition (Histone deacetylase 1 [4]) [%] | Ratio IC50 (Homo sapiens) | inhibition [5] [%] |
| --- | --- | --- | --- | --- | --- | --- | --- | --- |
| O=C(NO)c1coc(-c2cccs2)n1 | 8.13 | 311 | 36.5 |  |  |  |  |  |
| O=C(NO)c1coc(-c2ccc(-c3ccccc3)cc2)n1 | 27.3 | 89 | 29.5 | 5.6 |  |  |  |  |
| O=C(NO)c1coc(-c2ccc(Br)cc2)n1 |  |  |  | 10.2 |  |  |  |  |
| O=C(NO)c1coc(-c2ccc(F)cc2)n1 | 43.3 | 110 | 23.7 | 30.1 |  |  |  |  |
| O=C(NO)c1noc(-c2ccc(Br)cc2)n1 | 20 | 2770 | 33.5 |  |  |  |  |  |
| Cc1ccc(-c2nc(C(=O)NO)co2)cc1 | 33.9 | 313 | 40.1 |  |  |  |  |  |
| O=C(NO)c1coc(C(c2ccccc2)c2ccccc2)n1 | 2.7 | 9370 | 93.9 |  |  |  |  |  |
| O=C(NO)c1coc(-c2ccccc2)n1 | 41.9 | 270 | 29.9 | 44.1 |  |  |  |  |
| O=C(NO)c1csc(-c2cnccn2)n1 | 61.4 | 8850 | 82.2 |  |  |  |  |  |
| O=C(CCCCCCC(=O)Nc1ccccc1)NO [VORINOSTAT] |  |  |  |  | 0.08 |  |  |  |
| O=C(NO)c1coc(-c2ccccc2Br)n1 | 20.2 | 2180 | 22.6 |  |  |  |  |  |
| O=C(NO)c1csc(-c2ccccc2)n1 | 12.1 | 1910 | 10.3 |  |  |  |  |  |
| O=C(NO)c1csc(-c2cccnc2)n1 |  | 300 |  |  |  | 36 |  |  |
| O=C(CCCCCCNC(=O)c1cnc(N(c2ccccc2)c2ccccc2)nc1)NO |  |  |  |  |  |  | 10 |  |
| O=C(NO)c1noc(-c2ccc(-c3ccccc3)cc2)n1 |  | 1310 | 14.9 |  |  |  |  | 62 |
| O=C(NO)c1coc(-c2cccc(-c3ccccc3)c2)n1 | 10.1 | 500 | 19.1 |  |  |  |  |  |
| O=C(NO)c1csc(C(c2ccccc2)c2ccccc2)n1 | 12.9 | 3690 | 47.7 |  |  |  |  |  |
| O=C(NO)c1noc(-c2ccccc2)n1 | 38.5 | 112 | 25 |  |  |  |  |  |
| O=C(NO)c1coc(-c2ccc3ccccc3c2)n1 | 26.2 | 89 | 12.2 | 6.3 |  |  |  |  |
| COc1ccc2cc(-c3nc(C(=O)NO)co3)ccc2c1 | 29.1 | 182 | 22.5 |  |  |  |  |  |
| O=C(NO)c1coc(-c2ccc(Cl)cc2)n1 | 30.8 | 81 | 19.6 |  |  |  |  |  |
| O=C(NO)c1csc(-c2ccc(Br)cc2)n1 | 36.4 | 1060 | 17.5 | 11.1 |  |  |  |  |
| COc1ccc(-c2nc(C(=O)NO)co2)cc1 | 50.9 | 195 | 32.9 | 29.2 |  |  |  |  |
| O=C(NO)c1csc(Cc2ccccc2)n1 | 35 | 2540 | 83.6 |  |  |  |  |  |
